Measurements from ChEMBL document CHEMBL3526120, “Plasma stability-dependent circulation of acyl glucuronide metabolites in humans: how circulating metabolite profiles of muraglitazar and peliglitazar can lead to misleading risk assessment” (Drug Metab Dispos, 2011).

How the values were obtained:
[1] = Drug excretion in human urine at 20 mg, po measured during 0 to 168 hrs; format: ADME, organism-based; details: read-out: Drug excretion
[2] = Drug excretion in human bile at 20 mg, po measured during 3 to 8 hrs; format: ADME, organism-based; details: read-out: Drug excretion
Plasma = experiment: Stability in human plasma assessed as aglycon formation rate by HPLC analysis in presence of 50 mM phosphate; format: ADME, cell-free
In short: (§1)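 Synthetic 1-O-β-acyl glucuronide at 50 μg/mL, incubated at 37°C and pH 7.4. […] used 50 mM sodium phosphate buffer; […] used human plasma buffered with 50 mM phosphate. Samples were taken at 0.25–48 h (3 tubes per time point), frozen at -80 °C and run on HPLC system III. Aglycon formation rate is the mean of rates within the linear range (<3 hr).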

[3] = Drug excretion in human bile treated with [14C]muraglitazar at 20 mg, po measured during 3 to 8 hrs; format: ADME, organism-based; details: in vivo
Homo sapiens [4] = experiment: Drug level in human plasma assessed as compound formation treated with [14C]muraglitazar at 20 mg, po administered as single dose measured after 1 hr by HPLC analysis; format: ADME, organism-based; details: in vivo
In short: (§2)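 Healthy males aged 18–45 (four subjects) fasted at least 8 h, then took a single oral PEG-400 solution (~100 μCi) of [14C]muraglitazar 20 mg or [14C]peliglitazar 10 mg. K2EDTA plasma was taken at 1, 4, 12 and 24 h, acidified to 5% acetic acid and stored at -20 °C. Plasma was pooled across subjects, extracted three times with methanol/acetonitrile (1:3), and fractions from HPLC system II were radiocounted. Concentration came from relative radioactivity distribution, total radioactivity and specific activity.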

[5] = Chemical stability of compound assessed as aglycon formation rate in 50 mM phosphate buffer at pH 7.4 by HPLC analysis; format: physicochemical; in short: as §1
[6] = Drug excretion in human urine treated with [14C]muraglitazar at 20 mg, po measured during 0 to 168 hrs; format: ADME, organism-based; details: in vivo
Liver microsome [7] = experiment: Drug metabolism in human liver microsomes assessed as glucuronide oxidation rate per mg of protein in presence of NADPH; format: ADME
In short: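 Acyl glucuronide (20 μM) was incubated for 15 min with human liver microsomes (2 mg/mL protein) in 50 mM sodium phosphate, with and without 1 mM NADPH. Products were separated on HPLC system II, quantified by UV at 278 nm and identified by LC/MS.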

[8] = Drug excretion in human bile treated with [14C][…] at […], po measured during 3 to 8 hrs; format: ADME, organism-based; details: in vivo
Homo sapiens [9] = experiment: Drug level in human plasma assessed as compound formation treated with [14C]peliglitazar at 10 mg, po administered as single dose measured after 1 to 24 hrs by HPLC analysis; format: ADME, organism-based; details: in vivo; in short: as §2
[10] = Drug excretion in human urine treated with [14C][…] at […], po measured during 0 to 168 hrs; format: ADME, organism-based; details: in vivo
Homo sapiens [11] = experiment: Drug metabolism in human plasma assessed as peliglitazar-1-O-beta-acyl glucuronide formation at 10 mg, po administered as single dose measured after 1 to 24 hrs by HPLC analysis; format: ADME, organism-based; details: in vivo
In short: (§3)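 Healthy male volunteers received a single oral [14C] dose (approximately 100 μCi) in PEG-400 after fasting. K2EDTA blood drawn at 1, 4, 12 and 24 h. Plasma acidified to 5% acetic acid, stored at -20°C, pooled across subjects and extracted three times with methanol/acetonitrile (1:3). Radio-HPLC used fraction collection and counting; protein pellets were counted after NaOH digestion.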

Hepatocyte = experiment: Drug metabolism in human hepatocytes assessed as glucuronidation rate per 10^6 cells at 5 uM after 1 hr by LC-MS/HPLC analysis in Krebs-Henseleit buffer
Liver microsome [12] = experiment: Drug metabolism in human liver microsomes assessed as glucuronidation rate per mg of protein at 10 uM after 15 mins by LC-MS/HPLC analysis in presence of 2 mM UDPGA; format: ADME; details: 0.25 h
In short: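 Human liver microsomes (1 mg/mL protein) with substrate 10 μM final, UDPGA 2 mM, MgCl2 10 mM, Tris 100 mM pH 7.4. Started with substrate at 37°C, stopped after 15 min with one volume acetonitrile, centrifuged. Supernatant analysed by LC/MS; fraction from the 278 nm UV trace as metabolite/(metabolite + parent).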

Homo sapiens [13] = experiment: Drug metabolism in human plasma assessed as acyl isomer formation at 10 mg, po administered as single dose by HPLC analysis; format: ADME, organism-based; details: in vivo; in short: as §3
Homo sapiens [14] = experiment: Drug metabolism in human plasma assessed as acyl isomer formation at 20 mg, po administered as single dose by HPLC analysis; format: ADME, organism-based; details: in vivo; in short: as §3
Homo sapiens [15] = experiment: Drug metabolism in human plasma assessed as muraglitazar-1-O-beta-acyl glucuronide formation at 20 mg, po administered as single dose after 1 hr by HPLC analysis; format: ADME, organism-based; details: in vivo; in short: as §3
Homo sapiens [16] = experiment: Drug metabolism in human plasma assessed as muraglitazar-1-O-beta-acyl glucuronide formation at 20 mg, po administered as single dose measured after 4 to 24 hrs by HPLC analysis; format: ADME, organism-based; details: in vivo; in short: as §3

| Drug metabolism (Plasma) [ug/ml.hr] | Drug metabolism [5] [ug/ml.hr] | Drug metabolism (Liver microsome [7]) [pmol/min] | Compound | dose excreted [1] [%] | dose excreted [2] [%] | Drug metabolism (Hepatocyte) [pmol/min] | Drug metabolism (Liver microsome [12]) [pmol/min] | further results |
| --- | --- | --- | --- | --- | --- | --- | --- | --- |
| – | – | – | COc1ccc(OC(=O)N(CC(=O)O)[C@@H](C)c2ccc(OCCc3nc(-c4ccccc4)oc3C)cc2)cc1 [PELIGLITAZAR] | 1.24 | 24.4 | – | – | – |
| 16.7 | 3.5 | 22 | COc1ccc(OC(=O)N(CC(=O)O[C@@H]2O[C@H](C(=O)O)[C@@H](O)[C@H](O)[C@H]2O)Cc2ccc(OCCc3nc(-c4ccccc4)oc3C)cc2)cc1 | – | – | – | – | Drug excretion [3]: 15%; Drug metabolism (Homo sapiens [4]): metabolite_detected; Drug excretion [6]: 0.81% |
| 5.9 | 0.5 | 24 | COc1ccc(OC(=O)N(CC(=O)O[C@@H]2O[C@H](C(=O)O)[C@@H](O)[C@H](O)[C@H]2O)[C@@H](C)c2ccc(OCCc3nc(-c4ccccc4)oc3C)cc2)cc1 | – | – | – | – | Drug excretion [8]: 16%; Drug metabolism (Homo sapiens [9]): metabolite_detected; Drug excretion [10]: 0.24% |
| – | – | – | COc1ccc(OC(=O)N(CC(=O)O)[14C@@H](C)c2ccc(O[14CH2]Cc3nc(-c4ccccc4)oc3C)cc2)cc1 | – | – | 49 | 32 | Drug metabolism (Homo sapiens [11]): metabolite_detected; Drug metabolism (Homo sapiens [13]): metabolite_not_detected |
| – | – | – | COc1ccc(OC(=O)N(CC(=O)O)C[14c]2[14cH][14cH][14c](OCCc3nc(-c4ccccc4)oc3C)[14cH][14cH]2)cc1 | – | – | 60 | 33 | Drug metabolism (Homo sapiens [14]): metabolite_not_detected; Drug metabolism (Homo sapiens [15]): metabolite_detected; Drug metabolism (Homo sapiens [16]): metabolite_not_detected |
| – | – | – | COc1ccc(OC(=O)N(CC(=O)O)Cc2ccc(OCCc3nc(-c4ccccc4)oc3C)cc2)cc1 [MURAGLITAZAR] | 2.13 | 39.9 | – | – | – |
